Laboratory results from ChEMBL document CHEMBL3046184, “New analogues of (E)-β-farnesene with insecticidal activity and binding affinity to aphid odorant-binding proteins” (J Agric Food Chem, 2011).
Active and inactive are the calls of the source. The rule behind the calls is not given here.

Legend:
[1] = biological target: T1, Odorant-binding protein 3 (Acyrthosiphon pisum) (UniProt C1KUY3); experiment: Displacement of fluorescent probe 1-NPN from Acyrthosiphon pisum (pea aphid) recombinant OBP3 by competitive binding assay
T1 sequence (whole entry): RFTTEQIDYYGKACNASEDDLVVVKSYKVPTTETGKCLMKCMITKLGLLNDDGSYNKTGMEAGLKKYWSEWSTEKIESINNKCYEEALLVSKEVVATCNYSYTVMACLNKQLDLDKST
How it was run: (§1)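 Recombinant A. pisum OBP and the probe 1-NPN were each at 2 μM in 50 mM Tris-HCl, titrated with competitor to 2-16 μM final. Excitation was at 337 nm, with emission recorded at 380-450 nm and intensity read at the maximum (406-409 nm). The IC50 was taken as the concentration halving initial fluorescence, and Ki = IC50/(1+[1-NPN]/K1-NPN) using free 1-NPN.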

[2] = biological target: T2, Odorant-binding protein 1 (Acyrthosiphon pisum) (UniProt C1KUY1); experiment: Displacement of fluorescent probe 1-NPN from Acyrthosiphon pisum (pea aphid) recombinant OBP1 by competitive binding assay; how it was run: as §1
T2 sequence (whole entry): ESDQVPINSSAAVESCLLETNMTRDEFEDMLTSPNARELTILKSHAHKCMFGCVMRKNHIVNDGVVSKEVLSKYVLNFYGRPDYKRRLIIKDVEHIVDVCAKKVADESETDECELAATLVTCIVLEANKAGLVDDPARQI

[3] = Displacement of fluorescent probe 1-NPN from Acyrthosiphon pisum (pea aphid) recombinant OBP2 by competitive binding assay
[4] = test system: Aphis gossypii; experiment: Insecticidal activity against 3 day old Aphis gossypii (cotton aphid) in compound treated cabbage leaves at 600 microg/mL at 24 to 26 degC for 24 hr; assay type: functional, organism-based
How it was run: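 Compound was dissolved in acetone/methanol/water (1:1:18). Cabbage leaves (~5 cm) bearing aphids were dipped for 5 s and air-dried, then held in Petri dishes. Dead aphids were counted. Solvent served as the negative control and thiacloprid as the positive reference.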

SMILES | Activity [1] | Activity [2] | Activity [3] | Activity [4]
CC(C)=CCC/C(C)=C/COC(=O)c1cc(C(C)C)nn1C(C)(C)C | Active | – | – | –
CC(C)=CCC/C(C)=C/COC(=O)c1c(F)cccc1F | Active | Active | Active | –
CC(C)=CCC/C(C)=C/COC(=O)c1cc(-c2ccccc2)nn1-c1ccc([N+](=O)[O-])cc1 | Active | Active | Active | –
CC(C)=CCC/C(C)=C/COC(=O)c1ccc(Br)cc1 | Active | Active | Active | Active
CC(C)=CCC/C(C)=C/COC(=O)c1cc(-c2ccccc2)nn1C(C)(C)C | – | – | – | Active
N#C/N=C1\SCCN1Cc1ccc(Cl)nc1 | Active | – | – | –
CCCc1cc(C(=O)OC/C=C(\C)CCC=C(C)C)n(C(C)(C)C)n1 | Active | – | – | –
CC(C)=CCC/C(C)=C/COC(=O)c1cc(C(C)C)nn1-c1ccc([N+](=O)[O-])cc1 | Active | Active | Active | –
CC(C)=CCC/C(C)=C/COC(=O)c1cc(C)nn1C(C)(C)C | Active | – | – | –
CC(C)=CCC/C(C)=C/COC(=O)c1cc(-c2ccccc2)nn1-c1ccccc1 | – | – | – | Active
